Test results from publication PMC8223195 (Molecular Diversity, 2021).

Assays:
[1] = system: HL-60 (acute myeloid leukemia); test: IncuCyte real-time proliferation assay, HL-60; format: cell-based; conditions: HL-60, 72 h
[2] = system: Z-138 (non-Hodgkin lymphoma); test: IncuCyte real-time proliferation assay, Z-138; format: cell-based; conditions: Z-138, 72 h
LN-229 (glioblastoma) = test: IncuCyte real-time proliferation assay, LN-229; format: cell-based; conditions: LN-229, 72 h
[3] = system: NCI-H460 (lung carcinoma); test: IncuCyte real-time proliferation assay, NCI-H460; format: cell-based; conditions: NCI-H460, 72 h
[4] = system: Capan-1 (pancreatic adenocarcinoma); test: IncuCyte real-time proliferation assay, Capan-1; format: cell-based
hCoV-229E = format: cell-based, human corona virus 229E; conditions: for EC50: (*) mean of three independent experiments ± SEM
[5] = system: HCT-116 (colorectal carcinoma); test: IncuCyte real-time proliferation assay, HCT-116; format: cell-based; conditions: HCT-116, 72 h
[6] = system: DND-41 (acute lymphoblastic leukemia); test: IncuCyte real-time proliferation assay, DND-41; format: cell-based
[7] = system: K-562 (chronic myeloid leukemia); test: IncuCyte real-time proliferation assay, K-562; format: cell-based
[8] = system: peripheral blood mononuclear cells (PBMCs); test: In vitro apoptosis induction assay in PBMC; format: cell-based; conditions: 72 h
Outline: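 Counter-screen on normal PBMCs from two healthy donors. Cells were exposed to graded test-compound concentrations with Caspase-3/7 Green Reagent added. Activated intracellular caspase-3/7 cleaves the reagent at its DEVD motif, marking apoptotic cells. Propidium iodide staining separated dead from live cells. Read-out: numbers of apoptotic and dead cells.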

[9] = system: alpha-tubulin in HEp-2 cells; test: Tubulin immune fluorescence staining in HEp-2 cells; format: cell-based, human; conditions: HEp-2 cells treated for 3 h
[10] = * mean of two independent experiments ± SEM
[11] = Capan-1, 72 h, * mean of two independent experiments ± SEM
[12] = DND-41, 72 h, * mean of two independent experiments ± SEM
[13] = K-562, 72 h, * mean of two independent experiments ± SEM

| SMILES | IC50 [1, 10] | IC50 [2, 10] | IC50 (LN-229 (glioblastoma); [10]) | CC50 (HEL 299 cells) | IC50 [3, 10] | IC50 [4, 11] | EC50 (hCoV-229E) | IC50 [5, 10] | IC50 [6, 12] | IC50 [7, 13] | also measured |
| --- | --- | --- | --- | --- | --- | --- | --- | --- | --- | --- | --- |
| Cc1cc(C)n(-c2nnc3n2NC(c2ccc(Cl)cc2)C(C(=O)c2ccc(Br)cc2)S3)n1 (racemic) [5 g, ( ±)-(4-Bromophenyl)(6-(4-chlorophenyl)-3-(3,5-dimethyl-1H-pyrazol-1-yl)-6,7-dihydro-5H-triazolo[3,4-b][1,3,4]thiadiazin-7-yl)methanone] | > 100 µM | > 100 µM | > 100 µM | > 100 µM | > 100 µM | > 100 µM | > 100 µM | > 100 µM | > 100 µM | > 100 µM | – |
| Cc1cc(C)n(-c2nnc3n2NC(c2cc(F)c(F)c(F)c2)C(C(=O)c2ccccc2)S3)n1 (racemic) [5 k, ( ±)-(3-(3,5-Dimethyl-1H-pyrazol-1-yl)-6-(3,4,5-trifluorophenyl)-6,7-dihydro-5H-[1,2,4]triazole [3,4-b][1,3,4]thiadiazin-7-yl)(phenyl)methanone] | > 100 µM | > 100 µM | > 100 µM | > 100 µM | > 100 µM | > 100 µM | > 100 µM | > 100 µM | > 100 µM | > 100 µM | – |
| COc1cc(C2Nn3c(nnc3-n3nc(C)cc3C)SC2C(=O)c2ccccc2)cc(OC)c1OC (racemic) [5 m, ( ±)-(3-(3,5-Dimethyl-1H-pyrazol-1-yl)-6-(3,4,5-trimethoxyphenyl)-6,7-dihydro-5H-[1,2,4]triazole [3,4-b][1,3,4]thiadiazin-7-yl)(phenyl)methanone] | > 100 µM | > 100 µM | > 100 µM | > 100 µM | > 100 µM | > 100 µM | 95.7 µM | > 100 µM | > 100 µM | > 100 µM | – |
| Cc1cc(C)n(-c2nnc3n2NC(c2cccs2)C(C(=O)c2ccc([N+](=O)[O-])cc2)S3)n1 (racemic) [5 s, ( ±)-(3-(3,5-Dimethyl-1H-pyrazol-1-yl)-6-(thiophen-2-yl)-6,7-dihydro-5H-[1,2,4]triazolo[3,4-b][1,3,4]thiadiazin-7-yl)(4-nitrophenyl)methanone] | > 100 µM | > 100 µM | > 100 µM | > 100 µM | > 100 µM | > 100 µM | > 100 µM | > 100 µM | > 100 µM | > 100 µM | – |
| Cc1ccc(C(=O)C2Sc3nnc(-n4nc(C)cc4C)n3NC2c2ccc(C)cc2)cc1 (racemic) [Compound 5b, ( ±)-(3-(3,5-Dimethyl-1H-pyrazol-1-yl)-6-(p-tolyl)-6,7-dihydro-5H-[1,2,4]triazolo[3,4-b][1,3,4]thiadiazin-7-yl)(p-tolyl)methanone] | 50.9 µM | 48.4 µM | 47.1 µM | 81.5 µM | > 100 µM | 57.5 µM | 4.7 ± 0.5 µM | 67.8 µM | 39.3 µM | 10.4 µM | selectivity index (hCoV-229E): favorable selectivity indexes |
| Cc1cc(C)n(-c2nnc3n2NC(c2ccc([N+](=O)[O-])cc2)C(C(=O)c2ccc([N+](=O)[O-])cc2)S3)n1 (racemic) [Compound 5c, ( ±)-(3-(3,5-Dimethyl-1H-pyrazol-1-yl)-6-(4-nitrophenyl)-6,7-dihydro-5H-[1,2,4]triazolo[3,4-b][1,3,4]thiadiazin-7-yl)(4-nitrophenyl)methanone] | > 100 µM | > 100 µM | > 100 µM | > 100 µM | > 100 µM | > 100 µM | 24.4 µM | > 100 µM | > 100 µM | > 100 µM | – |
| Cc1cc(C)n(-c2nnc3n2NC(c2ccccc2Br)C(C(=O)c2ccc(F)cc2)S3)n1 (racemic) [Compound 5e, ( ±)-(6-(2-Bromophenyl)-3-(3,5-dimethyl-1H-pyrazol-1-yl)-6,7-dihydro-5H-[1,2,4]triazolo[3,4-b][1,3,4]thiadiazin-7-yl)(4-fluorophenyl)methanone] | > 100 µM | > 100 µM | > 100 µM | > 100 µM | > 100 µM | > 100 µM | > 100 µM | > 100 µM | > 100 µM | > 100 µM | – |
| Cc1ccc(C(=O)C2Sc3nnc(-n4nc(C)cc4C)n3NC2c2ccccc2Br)cc1 (racemic) [Compound 5f, ( ±)-(6-(2-Bromophenyl)-3-(3,5-dimethyl-1H-pyrazol-1-yl)-6,7-dihydro-5H-[1,2,4]triazolo[3,4-b][1,3,4]thiadiazin-7-yl)(p-tolyl)methanone] | > 100 µM | > 100 µM | > 100 µM | > 100 µM | > 100 µM | > 100 µM | 3.2 ± 1.8 µM | > 100 µM | > 100 µM | > 100 µM | selectivity index (hCoV-229E): favorable selectivity indexes |
| Cc1ccc(C(=O)C2Sc3nnc(-n4nc(C)cc4C)n3NC2c2cc(F)c(F)c(F)c2)cc1 (racemic) [Compound 5j, ( ±)-(3-(3,5-Dimethyl-1H-pyrazol-1-yl)-6-(3,4,5-trifluorophenyl)-6,7-dihydro-5H-[1,2,4]triazole [3,4-b][1,3,4]thiadiazin-7-yl)(p-tolyl)methanone] | 13 ± 2.8 µM | 1.9 ± 0.03 µM | 2.7 ± 0.2 µM | 23.8 µM | 56 µM | 2.3 ± 0.2 µM | > 100 µM | 2.5 ± 0.09 µM | 2.4 ± 0.4 µM | 3.4 ± 0.2 µM | viability of normal PBMCs ([8]; PBMC from two healthy donors, 100 to 0.16 µM): did not inhibit the viability; number of apoptotic and dead cells ([8]; PBMC, 100 µM, caspase-3/7 and PI): small increase in the number of apoptotic and dead cells; polymerization of tubulin [9]: inhibit the polymerization of tubulin in a dose-dependent manner |
| COc1ccc(C(=O)C2Sc3nnc(-n4nc(C)cc4C)n3NC2c2ccccc2Cl)cc1 (racemic) [Compound 5n, ( ±)-(6-(2-Chlorophenyl)-3-(3,5-dimethyl-1H-pyrazol-1-yl)-6,7-dihydro-5H-[1,2,4]triazolo[3,4-b][1,3,4]thiadiazin-7-yl)(4-methoxyphenyl)methanone] | 71.2 µM | 53.9 µM | 68.3 µM | > 100 µM | > 100 µM | 63.1 µM | > 100 µM | > 100 µM | 91.7 µM | 53.2 µM | – |
| Cc1ccc(C(=O)C2Sc3nnc(-n4nc(C)cc4C)n3NC2c2ccco2)cc1 (racemic) [Compound 5r, ( ±)-(3-(3,5-Dimethyl-1H-pyrazol-1-yl)-6-(furan-2-yl)-6,7-dihydro-5H-[1,2,4]triazolo[3,4-b] [1,3,4]thiadiazin-7-yl)(p-tolyl)methanone] | 54 µM | 50.2 µM | 43.9 µM | > 100 µM | 47 µM | 54.3 µM | > 100 µM | 69 µM | 70.2 µM | 23.5 µM | – |
| Cc1cc(C)n(-c2nnc3n2NC(c2ccco2)C(C(=O)c2ccc([N+](=O)[O-])cc2)S3)n1 (racemic) [Compound 5t, ( ±)-(3-(3,5-Dimethyl-1H-pyrazol-1-yl)-6-(furan-2-yl)-6,7-dihydro-5H-[1,2,4]triazolo[3,4-b][1,3,4]thiadiazin-7-yl)(4-nitrophenyl)methanone] | 74.5 µM | 49.5 µM | 62.7 µM | > 100 µM | > 100 µM | > 100 µM | > 100 µM | > 100 µM | > 100 µM | 79.3 µM | – |
| COc1ccc(C2=C(C(=O)c3ccc([N+](=O)[O-])cc3)Sc3nnc(-n4nc(C)cc4C)n3N2)c(OC)c1 [Compound 5p, ( ±)-(6-(2,4-dimethoxyphenyl)-3-(3,5-dimethyl-1H-pyrazol-1-yl)-5H-[1,2,4]triazolo[3,4-b][1,3,4]thiadiazin-7-yl)(4-nitrophenyl)methanone] | > 100 µM | > 100 µM | > 100 µM | > 100 µM | > 100 µM | > 100 µM | > 100 µM | > 100 µM | > 100 µM | > 100 µM | – |
| CC(=O)O[C@@]12CO[C@@H]1C[C@H](O)[C@@]1(C)C(=O)[C@H](O)C3=C(C)[C@@H](OC(=O)[C@H](O)[C@@H](NC(=O)OC(C)(C)C)c4ccccc4)C[C@@](O)([C@@H](OC(=O)c4ccccc4)[C@H]21)C3(C)C [Docetaxel, reference compound] | – | – | – | – | – | – | – | – | – | – | IC50 ([1]; Homo sapiens): 0.0023 ± 0.0003 µM; IC50 ([2]; Homo sapiens): 0.0011 ± 0.0008 µM; IC50 (LN-229 (glioblastoma); Homo sapiens): 0.0087 ± 0.0004 µM; IC50 ([3]; Homo sapiens): 0.0038 ± 0.0029 µM; IC50 ([4]; Homo sapiens, CAPAN-1, 72 h): 0.0042 ± 0.0021 µM; IC50 ([5]; Homo sapiens): 0.0009 ± 0.0008 µM; IC50 ([6]; DND41, 72 h): 0.0033 ± 0.0014 µM; IC50 ([7]; Homo sapiens, K562, 72 h): 0.0037 ± 0.0003 µM |
| CN[C@@H]1C[C@H]2O[C@@](C)([C@@H]1OC)n1c3ccccc3c3c4c(c5c6ccccc6n2c5c31)C(=O)NC4 [STS, staurosporine, reference compound] | – | – | – | – | – | – | – | – | – | – | IC50 (LN-229 (glioblastoma); Homo sapiens): 0.0229 ± 0.0021 µM; IC50 ([4]; Homo sapiens, CAPAN-1, 72 h): 0.0007 ± 0.0002 µM |
